Legend:
[1] = Therapeutic index (TI) value as ratio of lethal dose (LD50) to the inhibitory concentration (IC50); type: cell-based; settings: human, KB cells; read-out: TI
[2] = In vitro inhibitory concentration against the growth of Toxoplasma gondii in human foreskin fibroblast monolayer cells (HFF cells); type: functional, cell-based
In short: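 T. gondii 2F clone tachyzoites expressing β-galactosidase, kept in HFF in DMEM with 10% FBS, 2 mM glutamine and 1 mM pyruvate. Confluent HFF monolayers were given serially diluted drug in medium, then 10^4 filtered, needle-passed tachyzoites/mL, and held 48 h at 37 °C. Cells were lysed at 50 °C, and CPRG turnover was read at 570 nm. IC50 came from a hyperbolic fit of % inhibition against concentration.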

KB = test: Lethal dose required to inhibit the growth of human KB (nasopharyngeal carcinoma) cell line; type: functional; settings: read-out: LD50 (the source's name)
HFF = test: Inhibitory concentration against the growth of Toxoplasma gondii overexpressing FPPS enzyme in human foreskin fibroblast monolayer cells; (control = 0.29 uM); type: functional, cell-based
In short: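 FPPS-overexpressing T. gondii line: 2F clone tachyzoites (beta-galactosidase) electroporated with 50 µg ptubTgFPPS-FLAG/sagCAT. Stable lines were selected with 20 µM chloramphenicol and cloned by limiting dilution, giving 4-5-fold more FPPS by Western blot. Assay: compounds serially diluted in medium on confluent HFF; 10^4 tachyzoites/mL (filtered 3 µm, needle-passed); 48 h at 37 °C. Lysis, then CPRG read at 570 nm; IC50 from rectangular hyperbolic fit of % inhibition.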

| Structure (SMILES) | selectivity ratio [1] | IC50 [2] [µM] | CC50 (KB) [µM] | IC50 (HFF) [µM] |
| --- | --- | --- | --- | --- |
| O=P(O)(O)C(Nc1ccnc(O)c1)P(=O)(O)O | 14.8 | 17.4 | 257 | – |
| O=P(O)(O)C(O)(CC1=NC=NC1)P(=O)(O)O | 6.12 | 6.7 | 41 | – |
| O=P(O)(O)C(Sc1ccccn1)P(=O)(O)O | – | 51.2 | – | – |
| O=[N+]([O-])c1cccc(CC(O)(P(=O)(O)O)P(=O)(O)O)c1 | – | 47.9 | – | – |
| Cc1cccc(CC(O)(P(=O)(O)O)P(=O)(O)O)c1 | – | 36.4 | – | – |
| O=P(O)(O)C(Nc1cccc(Cc2ccccc2)c1)P(=O)(O)O | – | 56.2 | – | – |
| O=P(O)(O)C(O)(Cc1cccc2ccccc12)P(=O)(O)O | – | 68.8 | – | – |
| C[C@H](NC(P(=O)(O)O)P(=O)(O)O)c1cccc2ccccc12 | – | 55.1 | – | – |
| CCc1cccc(NC(P(=O)(O)O)P(=O)(O)O)n1 | – | 218 | – | – |
| O=P(O)(O)C(O)(Cn1cnc2ccccc21)P(=O)(O)O | – | 4.5 | – | – |
| CCC(C)NC(P(=O)(O)O)P(=O)(O)O (stereo unspecified) | – | 164 | – | – |
| O=P(O)(O)C(Nc1nccc2ccccc12)P(=O)(O)O | 32.2 | 20.9 | 673 | – |
| O=P(O)(O)C(Nc1ccccn1)P(=O)(O)O | 10.4 | 44.6 | 465 | – |
| Cc1csc(NC(P(=O)(O)O)P(=O)(O)O)n1 | – | 30.9 | – | – |
| O=P(O)(O)C(O)(CCc1cccnc1)P(=O)(O)O | > 5.46 | 147 | > 804 | – |
| CCCCCCCC(O)(P(=O)(O)O)P(=O)(O)O | 21.9 | 13.8 | 302 | – |
| NCCCCC(O)(P(=O)(O)O)P(=O)(O)O | 0.72 | 126 | 91 | – |
| CCCCC(O)(P(=O)(O)O)P(=O)(O)O | > 6.95 | 150 | > 1040 | – |
| O=P(O)(O)C(Nc1cccnc1)P(=O)(O)O | 18.6 | 42 | 782 | – |

| Structure (SMILES) | selectivity ratio [1] | IC50 [2] [µM] | CC50 (KB) [µM] | IC50 (HFF) [µM] |
| --- | --- | --- | --- | --- |
| CC(C)(C)c1cccc(NC(P(=O)(O)O)P(=O)(O)O)c1 | – | 157 | – | – |
| CC1CCCCN1C(P(=O)(O)O)P(=O)(O)O (stereo unspecified) | – | 132 | – | – |
| CC(C)c1cccc(NC(P(=O)(O)O)P(=O)(O)O)c1 | – | 160 | – | – |
| CN(Cc1ccccc1)C(P(=O)(O)O)P(=O)(O)O | – | 76.7 | – | – |
| Cc1ccnc(N(Cc2ccccc2)C(P(=O)(O)O)P(=O)(O)O)c1 | – | 226 | – | – |
| C[C@@H](NC(P(=O)(O)O)P(=O)(O)O)c1cccc2ccccc12 | – | 63.2 | – | – |
| Nc1ccc(CC(O)(P(=O)(O)O)P(=O)(O)O)cc1 | 2.71 | 80.3 | 218 | – |
| O=P(O)(O)C(O)(Cc1ccccn1)P(=O)(O)O | 1.71 | 8.11 | 13.9 | – |
| O=P(O)(O)C(N1CCCCC1)P(=O)(O)O | > 21.9 | 51.2 | > 1120 | – |
| Cc1cc(C)nc(NC(P(=O)(O)O)P(=O)(O)O)c1 | 2.7 | 235 | 633 | – |
| Cc1cccnc1NC(P(=O)(O)O)P(=O)(O)O | 4.02 | 44.5 | 179 | – |
| CCCCCCC(O)(P(=O)(O)O)P(=O)(O)O | 4.23 | 25.3 | 107 | – |
| O=P(O)(O)C(O)(CSc1ccncc1)P(=O)(O)O | > 10.3 | 72.5 | > 746 | – |
| Cc1ccnc(NC(P(=O)(O)O)P(=O)(O)O)c1 | 2.32 | 59 | 137 | – |
| O=P(O)(O)C(O)(Cc1ccncc1)P(=O)(O)O | 48.9 | 3.5 | 171 | – |
| CCC(C)CNC(P(=O)(O)O)P(=O)(O)O (stereo unspecified) | 10.8 | 36.6 | 394 | – |
| O=P(O)(O)C(O)(Cc1ccccc1)P(=O)(O)O | > 10.3 | 90.2 | > 931 | – |
| O=P(O)(O)C(Nc1ccc(Cl)cc1Cl)P(=O)(O)O [2,4-DICHLOROPHENYLAMINOMETHYLENEBISPHOSPHONIC ACID] | – | 154 | – | – |
| CCCCN(CC)C(P(=O)(O)O)P(=O)(O)O [(BUTYL(ETHYL)AMINO)METHYLENEDIPHOSPHONIC ACID] | > 7.99 | 132 | > 1060 | – |

| Structure (SMILES) | selectivity ratio [1] | IC50 [2] [µM] | CC50 (KB) [µM] | IC50 (HFF) [µM] |
| --- | --- | --- | --- | --- |
| CCCCNC(P(=O)(O)O)P(=O)(O)O [(BUTYLAMINO)METHYLENEDIPHOSPHONIC ACID] | 2.78 | 76.1 | 212 | – |
| O=P(O)(O)C(NC1CCC1)P(=O)(O)O [(CYCLOBUTYLAMINO)METHYLENEDIPHOSPHONIC ACID] | 2.15 | 121 | 260 | – |
| O=P(O)(O)C(NC1CCCCCCC1)P(=O)(O)O [(CYCLOOCTYLAMINO)METHYLENEDIPHOSPHONIC ACID] | 8.19 | 43.2 | 354 | – |
| O=P(O)(O)C(NC1CCCC1)P(=O)(O)O [(CYCLOPENTYLAMINO)METHYLENEDIPHOSPHONIC ACID] | 9.19 | 68.4 | 629 | – |
| O=P(O)(O)C(NC1CC1)P(=O)(O)O [(CYCLOPROPYLAMINO)METHYLENEDIPHOSPHONIC ACID] | 10.7 | 23.1 | 246 | – |
| O=P(O)(O)C(N(C1CCCCC1)C1CCCCC1)P(=O)(O)O [(DICYCLOHEXYLAMINO)METHYLENEDIPHOSPHONIC ACID] | > 20.1 | 42.1 | > 844 | – |
| CC(C)CCNC(P(=O)(O)O)P(=O)(O)O [(ISOPENTYLAMINO)METHYLENEDIPHOSPHONIC ACID] | 3.56 | 135 | 480 | – |
| CCCCCCCCCNC(P(=O)(O)O)P(=O)(O)O [(NONYLAMINO)METHYLENEDIPHOSPHONIC ACID] | > 103 | 8.89 | > 919 | – |
| CCCNC(P(=O)(O)O)P(=O)(O)O [(PROPYLAMINO)METHYLENEDIPHOSPHONIC ACID] | 7.21 | 69.2 | 499 | – |
| NCCCC(O)(P(=O)(O)O)P(=O)(O)O [ALENDRONIC ACID] | – | 109 | – | – |
| O=C1C(O)=C([C@H]2CC[C@H](c3ccc(Cl)cc3)CC2)C(=O)c2ccccc21 [ATOVAQUONE] | – | – | – | 0.28 |
| CCCCCN(C)CCC(O)(P(=O)(O)O)P(=O)(O)O [IBANDRONIC ACID] | 0.19 | 54.9 | 10.4 | – |
| O=P(O)(O)C(NC1CCCCCC1)P(=O)(O)O [INCADRONIC ACID] | 4.19 | 39.6 | 166 | – |
| O=P(O)(O)C(O)(Cc1cnc2ccccn12)P(=O)(O)O [MINODRONIC ACID] | – | 1.88 | – | – |
| O=P(O)(O)C(N1CCCCCC1)P(=O)(O)O [N-(HEXAMETHYLENEIMINO)METHYLENEBISPHOSPHONIC ACID] | > 12.2 | 89.8 | > 1100 | – |
| NCCCCCC(O)(P(=O)(O)O)P(=O)(O)O [NERIDRONIC ACID] | 11.4 | 59.7 | 680 | – |
| NCCC(O)(P(=O)(O)O)P(=O)(O)O [PAMIDRONIC ACID] | 4.11 | 38 | 156 | – |
| O=P(O)(O)C(O)(Cc1cccnc1)P(=O)(O)O [RISEDRONIC ACID] | 106 | 2.4 | 255 | – |
| O=P(O)(O)C(N1CCSCC1)P(=O)(O)O [THIOMORPHOLINOMETHYLENEDIPHOSPHONIC ACID] | > 6.73 | 161 | > 1080 | – |

Source: ChEMBL document CHEMBL1143625, “Bisphosphonate inhibitors of Toxoplasma gondi growth: in vitro, QSAR, and in vivo investigations” (J Med Chem, 2005)
